ChEMBL document CHEMBL1152645, “Structure-based drug design identifies novel LPA3 antagonists” (Bioorg Med Chem, 2009)
Active and inactive are the calls of the source. The calls are words filed in the database; no cut-off is given here.

Legend:
[1] = biological target: T1, Lysophosphatidic acid receptor 3 (Homo sapiens) (UniProt Q9UBY5); experiment: Agonist activity at LPA3 receptor expressed in rat RH7777 cells assessed as effect on intracellular calcium response at 10 uM; type: functional, cell-based
T1 sequence (whole entry): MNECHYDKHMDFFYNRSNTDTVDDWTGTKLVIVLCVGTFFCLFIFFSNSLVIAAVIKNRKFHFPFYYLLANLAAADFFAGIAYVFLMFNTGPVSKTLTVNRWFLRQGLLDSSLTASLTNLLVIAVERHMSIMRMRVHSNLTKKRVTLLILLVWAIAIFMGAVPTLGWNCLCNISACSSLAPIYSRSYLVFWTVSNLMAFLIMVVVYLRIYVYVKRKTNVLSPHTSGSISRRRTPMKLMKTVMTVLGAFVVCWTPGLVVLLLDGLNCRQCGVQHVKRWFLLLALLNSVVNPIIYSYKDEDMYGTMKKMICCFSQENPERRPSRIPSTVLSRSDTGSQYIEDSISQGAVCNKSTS
Procedure, shortened: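 Agonist test: compound (methanol stock diluted in buffer) was applied alone to fura-2-loaded, stably receptor-expressing cells after overnight culture and 4-6 h in serum-free medium. Intracellular Ca2+ was followed as the 520 nm emission ratio at 340/380 nm excitation. Run in quadruplicate.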

[2] = biological target: Lysophosphatidic acid receptor 3 (Homo sapiens) (UniProt Q9UBY5); experiment: Antagonist activity at LPA3 receptor expressed in rat RH7777 cells assessed as inhibition of LPA-induced calcium response at 10 uM
[3] = biological target: T2, Lysophosphatidic acid receptor 1 (Homo sapiens, UniProt Q92633); experiment: Antagonist activity at LPA1 receptor expressed in rat RH7777 cells assessed as inhibition of LPA-induced intracellular calcium response; type: functional, cell-based
T2 sequence (Q92633 whole entry): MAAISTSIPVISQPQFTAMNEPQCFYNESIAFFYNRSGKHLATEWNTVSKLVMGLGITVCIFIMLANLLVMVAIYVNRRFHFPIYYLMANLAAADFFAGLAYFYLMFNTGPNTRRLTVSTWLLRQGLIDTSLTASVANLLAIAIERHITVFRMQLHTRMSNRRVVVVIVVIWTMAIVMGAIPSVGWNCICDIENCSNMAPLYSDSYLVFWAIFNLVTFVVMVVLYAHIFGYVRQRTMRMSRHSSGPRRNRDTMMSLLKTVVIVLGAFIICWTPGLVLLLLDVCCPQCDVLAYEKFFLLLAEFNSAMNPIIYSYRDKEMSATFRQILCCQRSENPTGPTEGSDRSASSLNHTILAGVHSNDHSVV
Procedure, shortened: (§1)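 Cells stably expressing the receptor were plated, cultured overnight, serum-starved for 4-6 h and loaded with fura-2. LPA-induced Ca2+ mobilization was measured as the 520 nm emission ratio at 340/380 nm excitation. Compounds were dissolved in methanol and diluted in buffer. IC50 came from concentration-response curves, with samples in quadruplicate.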

[4] = biological target: T3, Lysophosphatidic acid receptor 3 (Homo sapiens, UniProt Q9UBY5); experiment: Binding affinity to LPA3
T3 sequence (Q9UBY5 whole entry): T1 sequence (whole entry)

[5] = biological target: T4, Lysophosphatidic acid receptor 5 (Homo sapiens, UniProt Q9H1C0); experiment: Antagonist activity at LPA5 receptor expressed in rat RH7777 cells assessed as inhibition of LPA-induced intracellular calcium response; type: functional, cell-based; procedure, shortened: as §1
T4 sequence (Q9H1C0 whole entry): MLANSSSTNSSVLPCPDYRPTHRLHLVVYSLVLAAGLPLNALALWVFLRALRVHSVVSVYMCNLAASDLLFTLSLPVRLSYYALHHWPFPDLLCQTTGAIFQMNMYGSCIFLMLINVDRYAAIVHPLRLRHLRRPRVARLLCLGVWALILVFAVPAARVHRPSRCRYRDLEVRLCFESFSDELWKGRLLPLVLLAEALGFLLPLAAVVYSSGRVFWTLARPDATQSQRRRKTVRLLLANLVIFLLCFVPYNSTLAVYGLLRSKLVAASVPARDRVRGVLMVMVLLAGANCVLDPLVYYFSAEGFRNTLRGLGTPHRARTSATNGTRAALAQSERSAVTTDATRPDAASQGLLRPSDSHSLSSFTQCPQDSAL

[6] = biological target: T3, Lysophosphatidic acid receptor 3; experiment: (§2) Antagonist activity at LPA3 receptor expressed in rat RH7777 cells assessed as inhibition of LPA-induced intracellular calcium response; type: functional, cell-based; procedure, shortened: as §1
[7] = biological target: T4, Lysophosphatidic acid receptor 5; experiment: Binding affinity to LPA5
[8] = biological target: T2, Lysophosphatidic acid receptor 1; experiment: Binding affinity to LPA1
[9] = biological target: T1, Lysophosphatidic acid receptor 3 (Homo sapiens); experiment: as §2; type: functional, cell-based; procedure, shortened: as §1

## CC(=O)COc1ccc(NC(=O)CN2C(=O)c3ccc([N+](=O)[O-])cc3C2=O)cc1
[1]
  Activity: Active

## O=C(O)CCCN1C(=O)c2ccc(C(=O)c3cccc([N+](=O)[O-])c3)cc2C1=O
[2]
  inhibition: 10%

## O=C(O)c1ccc2c(c1)C(=O)N(c1cccc(Oc3ccc([N+](=O)[O-])cc3)c1)C2=O
[3]
  IC50: 94 nM
[4]
  Ki: 230 nM
[5]
  IC50: 463 nM
[6]
  IC50: 752 nM
[7]
  Ki: 292 nM
[2]
  inhibition: 82%
[8]
  Ki: 48 nM

## Cc1ccc(Oc2ccc3c(c2)C(=O)N(CC(=O)O)C3=O)cc1
[3]
  IC50: 609 nM
[4]
  Ki: 1080 nM
[6]
  IC50: 2990 nM
[8]
  Ki: 311 nM

## O=C(O)c1ccccc1N1C(=O)c2ccc(Oc3ccc([N+](=O)[O-])cc3)cc2C1=O
[2]
  inhibition: 38%

## O=C(O)CN1C(=O)c2ccc(Oc3cccc([N+](=O)[O-])c3)cc2C1=O
[9]
  Imax: 50%

## O=C(O)COc1ccc(N2C(=O)c3ccc(Oc4cccc([N+](=O)[O-])c4)cc3C2=O)cc1
[1]
  Activity: Active

## O=C(O)CCCN1C(=O)c2ccc(Oc3cccc([N+](=O)[O-])c3)cc2C1=O
[2]
  inhibition: 18%

## CC(=O)c1ccc(NC(=O)c2cccc(N3C(=O)c4ccc([N+](=O)[O-])cc4C3=O)c2)cc1
[2]
  inhibition: 18%

## O=C1c2ccc(Oc3cccc([N+](=O)[O-])c3)cc2C(=O)N1Cc1cccnc1
[2]
  inhibition: 38%

## Cc1c(C(=O)O)cccc1N1C(=O)c2ccc(Oc3cccc([N+](=O)[O-])c3)cc2C1=O
[2]
  inhibition: 42%

## O=C(O)c1cc(C(=O)O)cc(N2C(=O)c3ccc(Oc4cccc([N+](=O)[O-])c4)cc3C2=O)c1
[2]
  inhibition: 43%

## O=C(O)CN1C(=O)c2ccc(C(=O)c3cccc([N+](=O)[O-])c3)cc2C1=O
[1]
  Activity: Active
